Measurements from ChEMBL document CHEMBL4118021, “Studies of TAK1-centered polypharmacology with novel covalent TAK1 inhibitors” (Bioorg Med Chem, 2017).
Each block holds one compound with its values, some of them ahead of it. Calls of active or inactive are those of the source. The calls are words filed in the database; no cut-off is given here.

Assays:
[1] = molecular target: BMP-2-inducible protein kinase (Homo sapiens) (UniProt Q9NSY1); assay: Inhibition of human BIKE (34 to 329 residues) expressed in bacterial expression system assessed as enzyme activity at 1 uM by KINOMEScan assay relative to control; design: scale not given: the % may be the effect or the level left
Outline: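 In vitro ATP-site competition binding assay (KinomeScan) across a panel of 456 kinases. Compound was tested at 1 and 10 μM. The read-out is the binding inhibition score relative to control.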

[2] = molecular target: T1, 80S Ribosome (Homo sapiens) (UniProt P08865+P42677+P62753+P15880+P23396+P61247+P62701+P22090+P46782+P62081+P62241+P46781+P46783+P62280+P25398+P62277+P62263+P62841+P62244+P62249+P08708+P62269+P39019+P60866+P63220+P62266+P62847+P62851+P62854+P62979+P62857+P62273+P62861+P39023+P36578+P46777+Q02878+P18124+P62424+P62917+P32969+P27635+P62906+P62913+P30050+P26373+P40429+P50914+P61313+P18621+Q07020+Q02543+P84098+P46778+P35268+P62829+P62750+P83731+P61254+P61353+P46776+P46779+P47914+P62888+P62899+P62910+P49207+P42766+P18077+Q9Y3U8+P83881+P61927+P61513+P63173+P62891+P62945+P05388+P05386); assay: Binding affinity to RPL27 in human NCI-H23 cells at 1 uM by mass spectrometry based pull down assay; assay type: cell-based
[3] = molecular target: Large ribosomal subunit protein bL19m (Homo sapiens) (UniProt P49406); assay: Binding affinity to MRPL19 in human NCI-H23 cells at 1 uM by mass spectrometry based pull down assay; assay type: cell-based
[4] = molecular target: Protein arginine N-methyltransferase 5 (Homo sapiens) (UniProt O14744); assay: Binding affinity to PRMT5 in human NCI-H23 cells at 1 uM by mass spectrometry based pull down assay; assay type: cell-based
[5] = molecular target: T1, 80S Ribosome (Homo sapiens); assay: Binding affinity to RPL24 in human NCI-H23 cells at 1 uM by mass spectrometry based pull down assay; assay type: cell-based
[6] = molecular target: Acyl-coenzyme A thioesterase 9, mitochondrial (Homo sapiens) (UniProt Q9Y305); assay: Binding affinity to ACOT9 in human NCI-H23 cells at 1 uM by mass spectrometry based pull down assay; assay type: cell-based
Outline: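 NCI-H23 or NCI-H358 cells were grown and lysed. Lysates were incubated overnight at 4 °C with 1 μM biotinylated covalent probe or DMSO, then pulled down on streptavidin beads. Proteins were run on polyacrylamide gels and stained with Coomassie. Bands were excised, digested and identified by mass spectrometry.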

[7] = molecular target: F-actin-capping protein subunit beta (Homo sapiens) (UniProt P47756); assay: Binding affinity to CAPZB in human NCI-H23 cells at 1 uM by mass spectrometry based pull down assay; assay type: cell-based
[8] = molecular target: ATP-dependent 6-phosphofructokinase, muscle type (Homo sapiens) (UniProt P08237); assay: Binding affinity to PFKM in human NCI-H23 cells at 1 uM by mass spectrometry based pull down assay; assay type: cell-based
[9] = molecular target: Amidophosphoribosyltransferase (Homo sapiens) (UniProt Q06203); assay: Binding affinity to PPAT in human NCI-H23 cells at 1 uM by mass spectrometry based pull down assay; assay type: cell-based
[10] = molecular target: Inosine-5'-monophosphate dehydrogenase 2 (Homo sapiens) (UniProt P12268); assay: Binding affinity to IMPDH2 in human NCI-H23 cells at 1 uM by mass spectrometry based pull down assay; assay type: cell-based
[11] = molecular target: Mitogen-activated protein kinase 1 (Homo sapiens) (UniProt P28482); assay: Binding affinity to MAPK1 in human NCI-H23 cells at 1 uM by mass spectrometry based pull down assay; assay type: cell-based
[12] = molecular target: 14-3-3 protein epsilon (Homo sapiens) (UniProt P62258); assay: Binding affinity to YWHAE in human NCI-H358 cells at 1 uM by mass spectrometry based pull down assay; assay type: cell-based
[13] = molecular target: TBC1 domain family member 15 (Homo sapiens) (UniProt Q8TC07); assay: Binding affinity to TBC1D15 in human NCI-H358 cells at 1 uM by mass spectrometry based pull down assay; assay type: cell-based
[14] = molecular target: F-actin-capping protein subunit beta (Homo sapiens) (UniProt P47756); assay: Binding affinity to CAPZB in human NCI-H358 cells at 1 uM by mass spectrometry based pull down assay; assay type: cell-based
[15] = molecular target: Glutamate--cysteine ligase catalytic subunit (Homo sapiens) (UniProt P48506); assay: Binding affinity to GCLC in human NCI-H358 cells at 1 uM by mass spectrometry based pull down assay; assay type: cell-based
[16] = molecular target: Poly(rC)-binding protein 1 (Homo sapiens) (UniProt Q15365); assay: Binding affinity to PCBP1 in human NCI-H358 cells at 1 uM by mass spectrometry based pull down assay; assay type: cell-based
[17] = molecular target: Trafficking protein particle complex subunit 5 (Homo sapiens) (UniProt Q8IUR0); assay: Binding affinity to TRAPPC5 in human NCI-H358 cells at 1 uM by mass spectrometry based pull down assay; assay type: cell-based
[18] = molecular target: Small proline-rich protein 3 (Homo sapiens) (UniProt Q9UBC9); assay: Binding affinity to SPRR3 in human NCI-H358 cells at 1 uM by mass spectrometry based pull down assay; assay type: cell-based
[19] = molecular target: Ribosomal protein S6 kinase alpha-4 (Homo sapiens) (UniProt O75676); assay: Binding affinity to RPS6KA4 in human NCI-H358 cells at 1 uM by mass spectrometry based pull down assay; assay type: cell-based
[20] = molecular target: Tight junction protein 1 (Homo sapiens) (UniProt Q07157); assay: Binding affinity to TJP1 in human NCI-H358 cells at 1 uM by mass spectrometry based pull down assay; assay type: cell-based
[21] = molecular target: ATP-dependent RNA helicase DHX15 (Homo sapiens) (UniProt O43143); assay: Binding affinity to DHX15 in human NCI-H358 cells at 1 uM by mass spectrometry based pull down assay; assay type: cell-based
[22] = molecular target: Ubiquitin-associated protein 2-like (Homo sapiens) (UniProt Q14157); assay: Binding affinity to UBAP2L in human NCI-H358 cells at 1 uM by mass spectrometry based pull down assay; assay type: cell-based
[23] = molecular target: ATP synthase F(1) complex subunit alpha, mitochondrial (Homo sapiens) (UniProt P25705); assay: Binding affinity to ATP5A1 in human NCI-H358 cells at 1 uM by mass spectrometry based pull down assay; assay type: cell-based

F-actin-capping protein subunit beta (Homo sapiens), sequence (P47756 whole entry): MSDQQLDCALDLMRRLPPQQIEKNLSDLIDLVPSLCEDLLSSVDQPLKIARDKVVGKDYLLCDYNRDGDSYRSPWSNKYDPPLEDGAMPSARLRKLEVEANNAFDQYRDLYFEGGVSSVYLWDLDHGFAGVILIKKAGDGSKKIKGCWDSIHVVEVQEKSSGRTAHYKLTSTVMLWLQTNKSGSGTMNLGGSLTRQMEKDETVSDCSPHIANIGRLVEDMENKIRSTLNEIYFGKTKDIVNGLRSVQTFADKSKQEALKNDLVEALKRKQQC
Small proline-rich protein 3 (Homo sapiens), sequence (Q9UBC9 whole entry): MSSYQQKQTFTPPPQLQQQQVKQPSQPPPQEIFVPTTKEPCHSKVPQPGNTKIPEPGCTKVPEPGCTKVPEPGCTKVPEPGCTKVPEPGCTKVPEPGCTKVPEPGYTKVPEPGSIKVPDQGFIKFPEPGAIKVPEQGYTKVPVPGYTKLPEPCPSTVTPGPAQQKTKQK
Glutamate--cysteine ligase catalytic subunit (Homo sapiens), sequence (P48506 whole entry): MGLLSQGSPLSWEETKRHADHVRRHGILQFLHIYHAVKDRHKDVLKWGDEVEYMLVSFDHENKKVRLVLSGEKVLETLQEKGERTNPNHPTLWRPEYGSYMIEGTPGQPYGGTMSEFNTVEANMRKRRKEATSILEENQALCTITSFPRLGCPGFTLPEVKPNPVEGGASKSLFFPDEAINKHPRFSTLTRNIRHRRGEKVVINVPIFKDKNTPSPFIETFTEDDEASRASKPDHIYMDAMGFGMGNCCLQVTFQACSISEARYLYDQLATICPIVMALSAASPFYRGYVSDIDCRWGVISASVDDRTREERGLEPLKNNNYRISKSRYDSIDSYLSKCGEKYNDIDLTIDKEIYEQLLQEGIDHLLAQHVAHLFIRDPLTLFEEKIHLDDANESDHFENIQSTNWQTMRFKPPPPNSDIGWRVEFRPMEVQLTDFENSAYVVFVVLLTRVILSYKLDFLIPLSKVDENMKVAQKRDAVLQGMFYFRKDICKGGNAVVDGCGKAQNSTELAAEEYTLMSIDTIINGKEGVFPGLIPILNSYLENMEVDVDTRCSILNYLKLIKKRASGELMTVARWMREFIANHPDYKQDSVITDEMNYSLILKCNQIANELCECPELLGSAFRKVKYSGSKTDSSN
Acyl-coenzyme A thioesterase 9, mitochondrial (Homo sapiens), sequence (Q9Y305 whole entry): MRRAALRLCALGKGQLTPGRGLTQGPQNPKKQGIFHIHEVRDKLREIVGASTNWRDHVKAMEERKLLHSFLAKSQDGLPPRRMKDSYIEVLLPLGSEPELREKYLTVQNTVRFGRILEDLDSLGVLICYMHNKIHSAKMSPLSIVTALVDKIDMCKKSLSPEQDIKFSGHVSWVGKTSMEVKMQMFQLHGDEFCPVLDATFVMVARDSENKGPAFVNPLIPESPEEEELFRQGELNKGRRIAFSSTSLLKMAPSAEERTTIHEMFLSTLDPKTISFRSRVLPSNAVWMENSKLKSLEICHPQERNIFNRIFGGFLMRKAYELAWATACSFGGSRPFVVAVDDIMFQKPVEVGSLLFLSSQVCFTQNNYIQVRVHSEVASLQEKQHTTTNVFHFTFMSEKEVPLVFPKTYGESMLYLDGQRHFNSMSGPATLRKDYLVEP
ATP-dependent RNA helicase DHX15 (Homo sapiens), sequence (O43143 whole entry): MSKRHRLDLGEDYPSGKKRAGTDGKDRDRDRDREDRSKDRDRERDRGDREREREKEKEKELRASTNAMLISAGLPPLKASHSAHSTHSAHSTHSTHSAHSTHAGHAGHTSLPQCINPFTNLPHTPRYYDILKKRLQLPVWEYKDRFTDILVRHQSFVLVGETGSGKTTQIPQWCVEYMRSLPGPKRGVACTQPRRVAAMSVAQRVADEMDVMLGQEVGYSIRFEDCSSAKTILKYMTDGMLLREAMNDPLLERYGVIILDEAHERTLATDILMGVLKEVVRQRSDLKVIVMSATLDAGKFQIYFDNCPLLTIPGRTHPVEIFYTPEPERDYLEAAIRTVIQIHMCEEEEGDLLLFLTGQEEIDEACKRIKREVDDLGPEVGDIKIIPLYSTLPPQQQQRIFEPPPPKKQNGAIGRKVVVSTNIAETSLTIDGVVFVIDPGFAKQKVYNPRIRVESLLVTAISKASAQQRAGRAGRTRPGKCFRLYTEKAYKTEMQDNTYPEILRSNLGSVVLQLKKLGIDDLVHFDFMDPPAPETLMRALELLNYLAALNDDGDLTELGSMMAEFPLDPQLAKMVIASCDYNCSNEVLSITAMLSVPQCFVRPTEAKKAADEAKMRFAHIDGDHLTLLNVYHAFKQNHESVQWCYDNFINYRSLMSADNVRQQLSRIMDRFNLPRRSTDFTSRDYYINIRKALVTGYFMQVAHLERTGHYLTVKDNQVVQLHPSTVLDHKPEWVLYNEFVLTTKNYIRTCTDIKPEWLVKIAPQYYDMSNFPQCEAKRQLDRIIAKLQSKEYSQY
Poly(rC)-binding protein 1 (Homo sapiens), sequence (Q15365 whole entry): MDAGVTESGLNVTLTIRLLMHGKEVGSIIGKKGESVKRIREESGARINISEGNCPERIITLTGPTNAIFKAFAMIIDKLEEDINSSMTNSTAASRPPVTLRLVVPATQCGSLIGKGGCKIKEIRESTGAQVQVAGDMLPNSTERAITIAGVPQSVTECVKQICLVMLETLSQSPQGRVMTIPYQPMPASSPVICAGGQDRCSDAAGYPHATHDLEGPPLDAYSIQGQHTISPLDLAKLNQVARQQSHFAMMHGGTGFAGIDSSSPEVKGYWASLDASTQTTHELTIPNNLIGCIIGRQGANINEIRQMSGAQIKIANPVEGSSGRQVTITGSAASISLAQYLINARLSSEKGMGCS
Trafficking protein particle complex subunit 5 (Homo sapiens), sequence (Q8IUR0 whole entry, one chain of several): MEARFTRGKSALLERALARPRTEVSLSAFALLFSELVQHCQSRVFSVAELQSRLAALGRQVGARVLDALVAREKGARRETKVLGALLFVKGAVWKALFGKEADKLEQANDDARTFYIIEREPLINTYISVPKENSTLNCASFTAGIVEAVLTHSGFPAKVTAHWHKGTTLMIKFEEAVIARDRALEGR
Tight junction protein 1 (Homo sapiens), sequence (Q07157 whole entry): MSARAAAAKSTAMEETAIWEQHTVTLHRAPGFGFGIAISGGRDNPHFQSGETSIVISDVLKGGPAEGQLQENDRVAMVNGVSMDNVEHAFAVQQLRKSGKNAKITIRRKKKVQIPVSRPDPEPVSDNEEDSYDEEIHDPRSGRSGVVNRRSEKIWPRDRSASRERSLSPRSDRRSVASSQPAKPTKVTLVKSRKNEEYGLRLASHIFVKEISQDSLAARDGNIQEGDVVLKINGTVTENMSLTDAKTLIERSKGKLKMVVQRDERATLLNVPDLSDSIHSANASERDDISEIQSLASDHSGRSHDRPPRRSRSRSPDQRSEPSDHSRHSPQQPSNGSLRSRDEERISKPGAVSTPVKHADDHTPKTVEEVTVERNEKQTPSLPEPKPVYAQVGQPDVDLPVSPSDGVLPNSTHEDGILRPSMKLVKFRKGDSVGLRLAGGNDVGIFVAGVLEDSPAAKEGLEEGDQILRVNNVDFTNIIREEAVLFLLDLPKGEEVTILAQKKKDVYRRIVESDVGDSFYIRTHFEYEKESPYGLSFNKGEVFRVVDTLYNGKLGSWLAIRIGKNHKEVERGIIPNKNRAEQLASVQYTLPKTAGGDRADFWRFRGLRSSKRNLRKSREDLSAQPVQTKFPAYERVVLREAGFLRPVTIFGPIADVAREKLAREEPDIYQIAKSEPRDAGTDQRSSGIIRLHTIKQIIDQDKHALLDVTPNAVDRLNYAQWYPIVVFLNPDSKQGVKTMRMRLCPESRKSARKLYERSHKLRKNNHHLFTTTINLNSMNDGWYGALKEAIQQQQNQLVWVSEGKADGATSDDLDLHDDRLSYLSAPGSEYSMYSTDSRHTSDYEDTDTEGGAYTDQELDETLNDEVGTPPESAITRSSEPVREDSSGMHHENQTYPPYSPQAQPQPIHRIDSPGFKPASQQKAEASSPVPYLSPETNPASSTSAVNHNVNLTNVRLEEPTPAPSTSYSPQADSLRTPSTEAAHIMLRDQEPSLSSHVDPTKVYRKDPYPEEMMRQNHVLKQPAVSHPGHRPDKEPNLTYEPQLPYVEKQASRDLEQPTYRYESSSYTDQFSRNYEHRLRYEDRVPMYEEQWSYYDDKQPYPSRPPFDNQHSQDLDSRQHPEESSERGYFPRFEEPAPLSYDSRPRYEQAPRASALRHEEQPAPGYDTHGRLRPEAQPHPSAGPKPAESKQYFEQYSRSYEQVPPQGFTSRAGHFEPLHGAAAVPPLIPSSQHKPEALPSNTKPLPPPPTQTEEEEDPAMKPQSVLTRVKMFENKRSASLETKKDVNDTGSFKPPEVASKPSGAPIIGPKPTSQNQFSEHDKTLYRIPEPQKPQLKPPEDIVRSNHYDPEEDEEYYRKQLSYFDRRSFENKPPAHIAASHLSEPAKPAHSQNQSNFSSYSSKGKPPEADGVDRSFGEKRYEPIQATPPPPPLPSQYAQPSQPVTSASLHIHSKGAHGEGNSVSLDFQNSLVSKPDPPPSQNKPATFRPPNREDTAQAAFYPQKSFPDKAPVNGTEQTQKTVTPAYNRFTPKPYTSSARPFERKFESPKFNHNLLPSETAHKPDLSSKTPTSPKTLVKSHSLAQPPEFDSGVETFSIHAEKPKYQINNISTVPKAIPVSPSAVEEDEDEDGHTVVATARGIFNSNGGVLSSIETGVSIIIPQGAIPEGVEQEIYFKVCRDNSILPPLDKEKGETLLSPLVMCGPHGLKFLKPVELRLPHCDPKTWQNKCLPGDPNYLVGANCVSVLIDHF
Mitogen-activated protein kinase 1 (Homo sapiens), sequence (P28482 whole entry): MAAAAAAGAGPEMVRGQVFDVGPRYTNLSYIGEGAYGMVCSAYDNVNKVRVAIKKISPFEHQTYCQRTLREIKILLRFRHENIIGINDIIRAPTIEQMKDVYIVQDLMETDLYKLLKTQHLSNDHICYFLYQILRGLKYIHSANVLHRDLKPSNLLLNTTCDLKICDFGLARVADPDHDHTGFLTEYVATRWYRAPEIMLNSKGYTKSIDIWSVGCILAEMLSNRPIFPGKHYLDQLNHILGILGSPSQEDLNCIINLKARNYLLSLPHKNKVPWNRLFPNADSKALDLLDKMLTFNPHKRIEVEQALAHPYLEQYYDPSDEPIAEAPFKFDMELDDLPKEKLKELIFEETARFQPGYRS

SMILES: COc1cc(O)c2c(c1)/C=C/C[C@H](O)[C@H](O)C(=O)/C=C\C[C@H](C)OC2=O
Activity [1]: 68%

Activity [2]: Active
Activity [3]: Active
Activity [4]: Active
Activity [5]: Active
Activity [6]: Active
Activity [7]: Active
Activity [8]: Active
Activity [9]: Active
Activity [10]: Active
Activity [11]: Active
Activity [12]: Active
Activity [13]: Active
Activity [14]: Active
Activity [15]: Active
Activity [16]: Active
Activity [17]: Active
Activity [18]: Active
Activity [19]: Active
Activity [20]: Active
Activity [21]: Active
Activity [22]: Active
Activity [23]: Active
SMILES: C=CC(=O)Nc1ccccc1Nc1nc(Nc2ccc(N3CCN(CCOCCOCCOCCNC(=O)CCCC[C@@H]4SC[C@@H]5NC(=O)N[C@@H]54)CC3)cc2)ncc1Cl
